From the RNAGym collection of RNA variant scans (doi:10.1038/s41586-018-0170-7) come the findings set out here.

The labels stand for the following.
B1: tRNA (parent)
chain: GUUCCGUUGGCGUAAUGGUAACGCGUCUCCCUCCUAAGGAGAAGACUGCGGGUUCGAGUCCCGUACGGAACG

Variants of B1 are the subject of the data set. As to the kind of experiment: yeast fitness, log relative to wild type (ln ratio); higher = fitter; tRNA-Arg(CCU), competitive growth, 37 C, 1 M NaCl. The method in brief: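 Fitness is the natural log of a genotype's generation count divided by that of the wild type. A combinatorial library of tRNA-Arg(CCU) variants sat on a HIS3 centromeric plasmid in BY4742 lacking the chromosomal gene, from two independent transformations. Pools grew 4 generations in SC-HIS at 30 °C, then ~6.5 generations (~26.5 h) in SC-HIS 1M NaCl at 37 °C, with three outputs per input. Generations came from OD-scaled log2 output/input frequency, inverse-variance weighted across replicates, with variants counted by 125 bp paired-end Illumina sequencing.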
On to G1A U2G C27U C66U A70U, for which the “yeast fitness (ln)” value was -0.174. As for U2C G6A A43C C66A A69G A70G C71U, the figure is -0.218; as for G1A U2C G6A C27U C46U C66U A70G, -0.0633. Regarding G1A G6U C27U C46U A69G A70U C71U, the “yeast fitness (ln)” value was -0.431. To U2G G6A C27U C71U belongs -0.156; to U2C G6A C27U A43C C46U C66A A70G, -0.101; to U2C G6A C27U A43C C46U C66A A70U, -0.0497. As for U2C G6U C27U C46U C71U, the figure is -0.235; as for U2G G6A A43C C66U C71U, -0.388; as for G1A U2G G6A C27U A69G A70U C71U, -0.526. Take G1A G6U C27U C66A A69G A70G C71U: the “yeast fitness (ln)” value was -0.31.

Turning to U2C C46U A70U C71U, the “yeast fitness (ln)” value is -0.0871.

On to G1A U2G C27U A43C C46U A69G A70G C71U, for which the “yeast fitness (ln)” value is -0.221. To U2C G6U C46U C66U belongs -0.12. As for U2G G6U C27U A43C C46U C66U A69G A70G C71U, the figure is -0.369; as for U2G G6U C27U A43C C46U C66U A69G C71U, -0.375.

Consider C66A A69G A70U C71U, for which the “yeast fitness (ln)” value is -0.32.

With G1A U2G G6U C46U C66U A70G, the “yeast fitness (ln)” value was -0.238. As for U2G C27U A43C C66A A69G A70G, the “yeast fitness (ln)” value was -0.42. As to G1A U2G G6A C27U A43C C46U C71U, the “yeast fitness (ln)” value is -0.42. As for G6U A43C A69G A70U, the figure is -0.371. As for G1A A43C C66U A69G C71U, the figure is -0.377; as for G1A U2G G6U A43C C46U C66U, -0.271. As for U2C G6U A43C C46U C66U C71U, the “yeast fitness (ln)” value was -0.242. On to G6U C27U A43C C46U C66U, for which the “yeast fitness (ln)” value is -0.271. As for G1A C66A A70U, the figure is -0.0714. To C66A A69G A70U belongs -0.0115.

For the variant G1A U2C C27U A43C C46U C66A A70G C71U, the “yeast fitness (ln)” value is -0.16. Regarding U2C C27U C66A A70G C71U, the “yeast fitness (ln)” value is -0.157. As for G6U C66A A70G C71U, the figure is -0.233; as for G6A C66U A70G, -0.00631; as for U2G G6U A43C C66A A69G A70U C71U, -0.355. As for G6A C27U C66A A70U C71U, the figure is -0.246; as for G1A U2G C27U C66U A70G C71U, -0.321. As for G1A U2G G6A A43C C46U C66U A70G C71U, the “yeast fitness (ln)” value was -0.266. As for U2C C27U A43C C46U C66U A69G C71U, the figure is -0.281; as for G1A U2G G6A C66U A69G A70U C71U, -0.33. To G1A C27U C66U A69G A70G C71U belongs -0.361; to G1A U2C C27U A43C C46U C66U A70U C71U, -0.297. In the case of G1A U2C G6U A43C C66A A69G A70G C71U, the “yeast fitness (ln)” value is -0.0437. To G6U C66U A69G A70U C71U belongs -0.481. As for U2C A43C C66U A69G A70G, the figure is -0.169; as for U2C G6U C27U A69G A70U, -0.111. For the variant U2G G6A C27U A69G, the “yeast fitness (ln)” value was -0.24. As for G1A U2G G6U C27U C46U C66A A70U, the figure is -0.322; as for G1A C66U C71U, -0.105.

As for C27U A43C C66U A70U C71U, the “yeast fitness (ln)” value is -0.326. As for G6A C46U C66U A70U, the “yeast fitness (ln)” value is -0.00103.

Regarding U2G G6U C27U C46U C71U, the “yeast fitness (ln)” value is -0.199. For the variant G1A U2G G6A C27U C66U, the “yeast fitness (ln)” value is -0.221. Consider G1A U2G A43C C46U C66A A70G C71U, for which the “yeast fitness (ln)” value was -0.187. Take U2C C27U C46U C66A: the “yeast fitness (ln)” value is -0.143. With G1A G6U C27U C46U C66U A70U C71U, the “yeast fitness (ln)” value is -0.438. Consider G1A U2C G6A C27U A43C C46U A70U C71U, for which the “yeast fitness (ln)” value is -0.153.

Take G1A C27U A43C C46U C66U A69G A70U: the “yeast fitness (ln)” value is -0.4. To G6U A70G belongs -0.221; to G6U C27U A69G A70G, -0.33; to U2C C27U A43C A70U C71U, -0.172.

Regarding U2C C27U A70U C71U, the “yeast fitness (ln)” value was -0.104.

On to U2C G6A A43C C66U A69G A70U C71U, for which the “yeast fitness (ln)” value is -0.366. Consider G1A U2C G6A C66U C71U, for which the “yeast fitness (ln)” value was -0.083. In the case of G1A G6U C27U A43C C66A A69G A70G C71U, the “yeast fitness (ln)” value is -0.417. On to U2G C46U A70G C71U, for which the “yeast fitness (ln)” value was -0.284.

Regarding G6A C27U A69G A70G C71U, the “yeast fitness (ln)” value is -0.265. To U2G G6U C27U A43C C46U C66U A69G A70U C71U belongs -0.507; to G1A U2G G6A C27U C46U, -0.154.

Turning to U2G G6U C27U A43C C46U C66A, the “yeast fitness (ln)” value was -0.0517. As for U2G G6U C27U A43C C46U C66U A70U C71U, the figure is -0.378; as for U2G A43C C46U A70U C71U, -0.0246. As for U2G G6U C27U A43C C66A A70G, the figure is -0.214. On to G6A C46U A69G A70U C71U, for which the “yeast fitness (ln)” value is -0.218. With U2G A43C C66U A69G A70U, the “yeast fitness (ln)” value is -0.307. To G6A A70G C71U belongs -0.175. In the case of C27U A43C C66U A69G C71U, the “yeast fitness (ln)” value was -0.344. Turning to C46U A69G A70G C71U, the “yeast fitness (ln)” value was -0.237. To G1A U2G G6U A43C C46U C66U A70U belongs -0.275; to U2C G6A C46U C66U C71U, -0.164. Regarding G1A U2C C27U A43C A70G, the “yeast fitness (ln)” value was -0.0774. To A43C A69G A70G C71U belongs -0.0742. As for G1A U2C A43C C46U A70U, the figure is -0.0817.

As for U2G G6A C66A A70G, the “yeast fitness (ln)” value is -0.0981. For the variant G1A U2C C66A A70G C71U, the “yeast fitness (ln)” value is -0.208. Consider C46U C66U, for which the “yeast fitness (ln)” value is -0.000909. To U2C G6A A43C C46U C66U C71U belongs -0.0554.
